Experimental findings from ChEMBL document CHEMBL1799921, “3-(1,3,4-Thiadiazole-2-yl)quinoline derivatives: synthesis, characterization and anti-microbial activity” (Eur J Med Chem, 2011) are described below.

Converted amounts (≈) assume the structure as drawn. A value given as a limit tells only on which side of the number the result lay.

The subject of data set [1] is Streptococcus pyogenes. The data set can be described thus: Antibacterial activity against Streptococcus pyogenes after 18 hrs by macro-dilution test. Format: functional. The procedure, abridged:
(§1)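 Tube macro-dilution. Compounds in DMSO serially diluted to final […]. 24 h old inoculum added to each tube. Standard inoculum […]. Incubated 18 h at 37 °C. MIC is the lowest concentration with no visible growth, read visually. DMSO negative and amoxicillin positive controls.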

Data set [2] relates to Salmonella typhimurium. The data set can be described thus: Antibacterial activity against Salmonella Typhimurium measured at MIC after 18 hrs by halo zone test. Format: functional, Salmonella enterica subsp. enterica serovar Typhimurium. In short, it runs like this:
(§2)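 Disk diffusion. Strains subcultured 18 h at 37 °C in BHI, then suspended in saline by McFarland to about 10⁵ CFU/mL. Suspension mixed 1:1 with antibiotic agar at 40 °C and plated. 6.0 mm paper disks loaded with dilutions from a DMSO stock (1 mg per 100 of DMSO). Incubated 18 h at 36 °C. Inhibition zone (mm) measured at the MIC. Amoxicillin and DMSO disks as controls.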

Data set [3] has as its system Escherichia coli. The data set can be described thus: Antibacterial activity against Escherichia coli after 18 hrs by macro-dilution test. The data set is classed as functional. In short, it runs like this:
as §1

Data set [4] has as its system Staphylococcus aureus. The data set can be described thus: Antibacterial activity against Staphylococcus aureus after 18 hrs by macro-dilution test. The data set is classed as functional. The procedure, abridged:
as §1

In data set [5] the test system is Salmonella typhimurium. The data set can be described thus: Antibacterial activity against Salmonella Typhimurium after 18 hrs by macro-dilution test. Format: functional, Salmonella enterica subsp. enterica serovar Typhimurium. Particulars: Salmonella enterica. The procedure, abridged: as §1
Data set [6] relates to Staphylococcus aureus. Put plainly: Antibacterial activity against Staphylococcus aureus measured at MIC after 18 hrs by halo zone test. The data set is classed as functional. The procedure, abridged:
as §2

The test system of data set [7] is Escherichia coli. The data set can be described thus: Antibacterial activity against Escherichia coli measured at MIC after 18 hrs by halo zone test. Format: functional. In short, it runs like this: as §2
For data set [8], the system named is Streptococcus pyogenes. Put plainly: Antibacterial activity against Streptococcus pyogenes measured at MIC after 18 hrs by halo zone test. Format: functional. The procedure, abridged:
as §2

A short description of data set [9]: Cytotoxicity against rat H9c2 cells assessed as cell viability at 1.57 to 200 mg/mL after 48 hrs by MTT assay. Particulars: in the assay text read “1.57 to 200 ug/mL” for “1.57 to 200 mg/mL”, read-out: Activity. The data set is classed as cell-based. In short, it runs like this: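 Subconfluent H9c2 cardiac myoblasts treated with increasing concentrations for 48 h at 37 °C in 5% CO₂, alongside untreated cells. Then washed in PBS and given MTT (5 mg/mL) for 45 min at 37 °C. Crystals dissolved in acid isopropanol, absorbance read at 570 nm. Viability is absorbance of treated relative to untreated cells. Triplicate. DMSO and amoxicillin controls.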

The term MIC denotes the lowest concentration found to suppress growth. On to `CC(=O)NC1=NN(C(C)=O)C(c2cc3cccc(Cl)c3nc2Cl)S1` (stereo not drawn), for which the minimal inhibitory concentration (MIC) in data set [1], in [3], in [4] and in [5] was 64 µg/mL (≈ 167 µM) throughout. Also, the “inhibition zone (IZ)” value is 17.27 mm in [2], 18.13 mm in data set [6], 16.72 mm in data set [7] and 19.91 mm in data set [8].
Regarding `CC(=O)N1N=C(N(C(C)=O)C2CCCC2)SC1c1cc2cccc(Cl)c2nc1Cl` (stereo not drawn), the MIC in [1] stood at 64 µg/mL (≈ 142 µM); in [3], 128 µg/mL (≈ 284 µM); in data set [4], 64 µg/mL (≈ 142 µM); in data set [5] it was 128 µg/mL (≈ 284 µM). Further, the “inhibition zone (IZ)” value in [2] came to 15.17 mm; in data set [6], 18.03 mm; in data set [7], 18.18 mm; in data set [8] it was 14.15 mm.
Turning to `CC(=O)N1N=C(N(C(C)=O)C2CCCCC2)SC1c1cc2cccc(Cl)c2nc1Cl` (stereo not drawn), the minimum inhibitory concentration (MIC) was found to be 128 µg/mL (≈ 275 µM) in [1], 128 µg/mL (≈ 275 µM) in [3], 64 µg/mL (≈ 138 µM) in [4] and 256 µg/mL (≈ 550 µM) in data set [5]. The “inhibition zone (IZ)” value in data set [2] is listed as 16.72 mm; in data set [6] it was 17.39 mm; in data set [7] it was 15.23 mm; in data set [8], 17.73 mm.
Turning to `CC(=O)N1N=C(N(C(C)=O)C2CCCCCCC2)SC1c1cc2cccc(Cl)c2nc1Cl` (stereo not drawn), the MIC in data set [1] is 128 µg/mL (≈ 259 µM); in [3] it was 64 µg/mL (≈ 130 µM); in [4] it was 64 µg/mL (≈ 130 µM); in data set [5] it was 64 µg/mL (≈ 130 µM). The “inhibition zone (IZ)” value amounted to 18.54 mm in [2], 17.62 mm in data set [6], 16.36 mm in data set [7] and 17.94 mm in [8].
Regarding `CC(=O)N(C1=NN(C(C)=O)C(c2cc3cccc(Cl)c3nc2Cl)S1)c1ccccc1C` (stereo not drawn), the MIC in data set [1] came out at 64 µg/mL (≈ 135 µM); in [3], 32 µg/mL (≈ 67.6 µM); in data set [4], 16 µg/mL (≈ 33.8 µM); in data set [5] it was 32 µg/mL (≈ 67.6 µM). For the same molecule, the “inhibition zone (IZ)” value is 16.86 mm in data set [2], 19.76 mm in data set [6], 15.59 mm in data set [7] and 13.84 mm in [8]. Also, the viability at 48 h in data set [9] is > 80%.
Consider `CC(=O)N(C1=NN(C(C)=O)C(c2cc3cccc(Cl)c3nc2Cl)S1)c1cc(F)ccc1F` (stereo not drawn), for which the minimal inhibitory concentration (MIC) in data set [1], in [3], in data set [4] and in data set [5] was 64 µg/mL (≈ 129 µM) each time. The “inhibition zone (IZ)” value worked out at 17.59 mm in [2], 12.99 mm in [6], 16.45 mm in [7] and 13.92 mm in [8].
For the molecule `CC(=O)N(C1=NN(C(C)=O)C(c2cc3cccc(Cl)c3nc2Cl)S1)c1ccc(C)cc1` (stereo not drawn), the MIC in [1], in data set [3], in data set [4] and in data set [5] was 64 µg/mL (≈ 135 µM) each time. The “inhibition zone (IZ)” value in [2] is given as 16.88 mm; in data set [6] it was 15.67 mm; in data set [7], 18.11 mm; in [8], 17.09 mm.
For the molecule `CC(=O)N(C1=NN(C(C)=O)C(c2cc3cccc(Cl)c3nc2Cl)S1)c1ccc([N+](=O)[O-])cc1` (stereo not drawn), the minimum inhibitory concentration (MIC) in data set [1] is 64 µg/mL (≈ 127 µM); in data set [3] it was 32 µg/mL (≈ 63.4 µM); in [4], 32 µg/mL (≈ 63.4 µM); in data set [5], 32 µg/mL (≈ 63.4 µM). The “inhibition zone (IZ)” value amounted to 17.25 mm in data set [2], 19.81 mm in data set [6], 12.56 mm in data set [7] and 16.32 mm in data set [8]. The viability at 48 h in data set [9] is > 80%.
Turning to `CC(=O)NC1=NN(C(C)=O)C(c2cc3ccccc3nc2Cl)S1` (stereo not drawn), the MIC in [1], in data set [3], in [4] and in [5] was 64 µg/mL (≈ 183 µM) in each case. Moreover, the “inhibition zone (IZ)” value in data set [2] was 13.42 mm; in data set [6], 15.67 mm; in [7], 17.76 mm; in data set [8], 16.97 mm.
Consider `CC(=O)N1N=C(N(C(C)=O)C2CCCC2)SC1c1cc2ccccc2nc1Cl` (stereo not drawn), for which the MIC in data set [1] stood at 32 µg/mL (≈ 76.8 µM); in data set [3], 64 µg/mL (≈ 154 µM); in data set [4], 32 µg/mL (≈ 76.8 µM); in [5], 32 µg/mL (≈ 76.8 µM). Also, the “inhibition zone (IZ)” value in data set [2] was 18.6 mm; in data set [6], 20.63 mm; in [7], 19.79 mm; in data set [8], 19.93 mm. Further, the viability at 48 h in data set [9] is > 80%.
